Source: ChEMBL document CHEMBL2062507, “Myxobacteria versus sponge-derived alkaloids: the bengamide family identified as potent immune modulating agents by scrutiny of LC-MS/ELSD libraries” (Bioorg Med Chem, 2012)
The source made the active and inactive calls. The rule behind the calls is not given here.

What was measured:
[1] = system: RAW264.7; assay: Antiinflammatory activity in mouse RAW264.7 cells assessed as inhibition of LPS-stimulated TNFalpha expression up to 10 uM by quantitative RT-PCR analysis; format: functional, cell-based
Method in brief: (§1)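 LPS (100 ng/mL)-stimulated RAW264.7 cells co-treated with compound at 0.01–10 μM. Total RNA (0.5 μg) DNase I-treated, reverse transcribed, cDNAs pooled per condition, SYBR Green real-time PCR array. mRNA normalised to GAPDH. Three independent experiments, one-way ANOVA, p<0.05 taken as significant.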

[2] = system: RAW264.7; assay: Antiinflammatory activity in mouse RAW264.7 cells assessed as inhibition of LPS-stimulated iNOS expression up to 10 uM by quantitative RT-PCR analysis; format: functional, cell-based; method in brief: as §1
[3] = system: RAW264.7; assay: Inhibition of LPS-stimulated NFkappaB activation transfected in mouse RAW264.7 cells at 0.01 to 10 uM after 4 hrs by measuring IKappaBalpha phosphorylation by Western blot analysis; format: cell-based
Method in brief: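 RAW264.7 cells grown near confluent in 6-well plates and given increasing compound concentrations with LPS for 4 h at 37 °C. Lysed in SDS loading buffer, run on 4–15% SDS-PAGE gels and blotted. Probed with anti-phospho-IκB and anti-IκB (1:1000), then HRP secondary. Detected by chemiluminescence on film, β-actin as loading control.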

[4] = system: RAW264.7; assay: Antiinflammatory activity in mouse RAW264.7 cells assessed as inhibition of LPS-stimulated nitric oxide production up to 10 uM after 30 mins by Greiss method; format: functional, cell-based
Method in brief: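 RAW264.7 cells grown 24 h in RPMI1640 in 96-well plates, then given fresh medium with compound and E. coli 055:B5 LPS. Supernatant mixed with Griess reagent (sulfanilamide, N-1-naphthylethylenediamine, H3PO4) for 30 min at room temperature in the dark. Absorbance read at 530 nm and converted to nitrite using a sodium nitrite standard curve.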

[5] = system: RAW264.7; assay: Antiinflammatory activity in mouse RAW264.7 cells assessed as inhibition of LPS-stimulated IL-6 expression up to 10 uM by quantitative RT-PCR analysis; format: functional, cell-based; method in brief: as §1
[6] = system: HCT-116; assay: Cytotoxicity against human HCT116 cells after 48 hrs by SRB assay; format: functional, cell-based; conditions: HCT-116, 48 h
[7] = system: RAW264.7; assay: Antiinflammatory activity in mouse RAW264.7 cells assessed as inhibition of LPS-stimulated MCP1 expression up to 10 uM by quantitative RT-PCR analysis; format: functional, cell-based; method in brief: as §1
[8] = Inhibition of LPS-stimulated NFkappaB activation transfected in mouse RAW264.7 cells after 18 hrs by luciferase reporter gene assay; conditions: RAW264.7, 18 h
[9] = system: RAW264.7; assay: Cytotoxicity against mouse RAW264.7 cells after 18 hrs by MTT assay; format: cell-based; conditions: RAW264.7, 18 h

Structure (SMILES) | Activity [1] | IC50 [1] | Activity [2] | inhibition [3] | Activity [4] | Activity [5] | IC50 [5] | IC50 [6] | Activity [7] | IC50 [7] | IC50 [8] | IC50 [9]
CCCCCCCCCCCCCC(=O)O[C@H]1CC[C@H](NC(=O)[C@H](OC)[C@H](O)[C@@H](O)[C@H](O)/C=C/C(C)C)C(=O)N(C)C1 [BENGAMIDE B] | Dose-dependent effect | 0.5 µM | inactive | Active | inactive | Dose-dependent effect | 0.5 µM | 0.002 µM | Dose-dependent effect | 0.5 µM | 0.085 µM | > 50 µM
CO[C@@H](C(=O)N[C@H]1CCCCNC1=O)[C@H](O)[C@@H](O)[C@H](O)/C=C/C(C)C [BENGAMIDE E] |  |  |  | Active |  |  |  | 0.06 µM |  |  | 7.5 µM | > 50 µM
CCCCCCCCCCCCCC(=O)O[C@H]1CC[C@H](NC(=O)[C@H](OC)[C@H](O)[C@@H](O)[C@H](O)/C=C/C(C)C)C(=O)NC1 [BENGAMIDE A] | Dose-dependent effect | 0.5 µM | inactive | Active | inactive | Dose-dependent effect | 1 µM | 0.018 µM | Dose-dependent effect | 0.5 µM | 0.075 µM | > 50 µM
CCCCCCCCCCCCCC(=O)O[C@H](/C=C/C(C)C)[C@H](O)[C@@H](O)[C@@H](OC)C(=O)N[C@H]1CCCCNC1=O [BENGAMIDE P] |  |  |  |  |  |  |  | 0.73 µM |  |  |  | 
CC1=C(O)C(=O)C=C2C1=CC=C1[C@@]2(C)CC[C@@]2(C)[C@@H]3C[C@](C)(C(=O)O)CC[C@]3(C)CC[C@]12C [CELASTROL] |  |  |  |  |  |  |  |  |  |  | 0.2 µM | > 50 µM
CO[C@@H](C(=O)N[C@H]1CC[C@@H](OC(=O)C2CCCCC2)CN(C)C1=O)[C@H](O)[C@@H](O)[C@H](O)/C=C/C(C)(C)C |  |  |  |  |  |  |  | 0.04 µM |  |  | 0.5 µM | > 50 µM
CCC(C)/C=C/[C@@H](O)[C@H](O)[C@@H](O)[C@@H](OC)C(=O)N[C@H]1CCCCNC1=O (mixture of isomers) |  |  |  |  |  |  |  | 1.1 µM |  |  | 2 µM | > 50 µM
CCC(C)/C=C/[C@@H](O)[C@H](O)[C@@H](O)[C@@H](OC)C(=O)N[C@H]1CCCCN(C)C1=O (mixture of isomers) |  |  |  |  |  |  |  | 1.5 µM |  |  | 2 µM | > 50 µM
